For seven molecules, ED and Activity results are on record in ChEMBL document CHEMBL1124668, “Solid-phase synthesis of 16 potent (selective and nonselective) in vivo antagonists of oxytocin” (J Med Chem, 1989).

Starred links: 1 amine or outer side, 2 acyl side, 3 side chain; linkers in the order of their positions; H or OH if unused. Positions of bridges follow the written chain, without caps; N, C: chain ends. Non-standard residues stand in square brackets, D forms with d. Residues, ends and D or L forms follow the SMILES beside them. X1 = O=C(CC1(S[*:2])CCCCC1)[*:1]; Orn = NCCC[C@H](N)C(=O)O

Assay [1] has as its system Rattus norvegicus. The assay can be described thus: Antidiuretic activity in rats as intravenous dose required for reduction of 2x agonist response to equal 1x effect in estrogen pretreated rats; Weak partial agonist/antagonist. The assay is classed as functional. To be noted: Urine.
Assay [2] concerns Rattus norvegicus. The assay can be described thus: (§1) In vivo antidiuretic activity as intravenous antagonist dose in estrogen pretreated rats; Weak partial agonist/antagonist. It is filed as functional, organism-based. The conditions noted are these: Urine.
Assay [3] relates to Rattus norvegicus. The assay can be described thus: In vivo inhibition of estrogen induced changes in interuterine pressure in rats. It is filed as functional. The procedure, abridged: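 Rats pretreated with estrogen, under urethane anesthesia; antagonist given iv; read-out is change in integrated intrauterine pressure; agonist synthetic oxytocin. Effective dose (nmol/kg) is the dose that cuts the response to 2X units of agonist to the response to 1X unit, interpolated on a semilog scale from doses above and below it. pA2 is derived assuming a 67 mL/kg distribution volume.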

For assay [4], the system named is Rattus norvegicus. The assay can be described thus: Antidiuretic activity in rats as intravenous dose required for reduction of 2x agonist response to equal 1x effect in hydrated rats under ethanol anesthesia; Weak partial agonist/antagonist.
In assay [5] the test system is Rattus norvegicus. The assay is described as follows: Antivasopressor activity in vivo in phenoxybenzamine pre-treated rats. The assay is classed as functional. The procedure, abridged:
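Rats pretreated with phenoxybenzamine, under urethane anesthesia; antagonist given iv; agonist USP Posterior Pituitary Reference Standard; read-out is pressor response. Effective dose (nmol/kg) is the dose that cuts the response to 2X units of agonist to that of 1X unit, interpolated semilogarithmically from bracketing doses. pA2 assumes a 67 mL/kg distribution volume. SEM is given where there are ≥4 independent estimates.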

The subject of assay [6] is Rattus norvegicus. The assay is described as follows: Antidiuretic activity in rats as intravenous dose required for reduction of 2x agonist response to equal 1x effect in estrogen pretreated rats; weak partial agonist/antagonist. The assay is classed as functional, Urine.
The species named for assay [7] is Rattus norvegicus. The assay is described as follows: Antidiuretic activity in rat. It is filed as functional, Urine.
Assay [8] deals with Rattus norvegicus. Described as §1. The assay is classed as functional, Urine.
The test system of assay [9] is Rattus norvegicus. The assay is described as follows: In vivo antidiuretic activity as intravenous antagonist dose in estrogen pretreated rats. It is filed as functional, Urine.
The species entered for assay [10] is Rattus norvegicus. The assay is described as follows: Antidiuretic activity in rats. It is filed as functional, Urine.

With `CC[C@H](C)[C@H]1NC(=O)[C@@H](Cc2ccc(OC)cc2)NC(=O)CC2(CCCCC2)SSC[C@H](C(=O)N2CCC[C@H]2C(=O)N[C@@H](CCCN)C(=O)N[C@H](C)C(N)=O)NC(=O)[C@@H](CC(N)=O)NC(=O)[C@H]([C@H](C)O)NC1=O`, the ED entry in the assay with Rattus norvegicus [1] is “Partial agonist”.

On to `CC[C@H](C)[C@H]1NC(=O)[C@@H](Cc2ccc(OC)cc2)NC(=O)CC2(CCCCC2)SSC[C@H](C(=O)N2CCC[C@H]2C(=O)N[C@@H](CCCN)C(=O)N[C@H](CCCN=C(N)N)C(N)=O)NC(=O)[C@@H](CC(N)=O)NC(=O)[C@H]([C@H](C)O)NC1=O`, for which the Activity entry in the assay with Rattus norvegicus [2] was “Partial agonist”.

As to `CC[C@H](C)[C@@H]1NC(=O)[C@H](Cc2ccc(OC)cc2)NC(=O)CC2(CCCCC2)SSC[C@@H](C(=O)N2CCC[C@H]2C(=O)N[C@@H](CCCN)C(=O)O)NC(=O)[C@H](CC(N)=O)NC(=O)[C@H]([C@@H](C)O)NC1=O` (Y(Me)ITNCP[Orn]-OH; linker N-5 via X1), the results for the ED in the assay on Rattus norvegicus [3], in the assay on Rattus norvegicus [4] and with Rattus norvegicus [5] were 1.3 nM/kg, about 300 nM/kg and 23 nM/kg, respectively.

Consider `CC[C@H](C)[C@@H]1NC(=O)[C@H](Cc2ccc(OC)cc2)NC(=O)CC2(CCCCC2)SSC[C@@H](C(=O)N2CCC[C@H]2C(=O)N[C@@H](CCCN)C(=O)NCC(N)=O)NC(=O)[C@H](CC(N)=O)NC(=O)[C@H]([C@@H](C)O)NC1=O` (Y(Me)ITNCP[Orn]G-NH2; linker N-5 via X1), for which the ED in the assay on Rattus norvegicus [3] was 2 nM/kg; in the assay on Rattus norvegicus [5] it was 9.9 nM/kg; in the assay with Rattus norvegicus [6], about 330 nM/kg. The Activity in the assay listed under Rattus norvegicus [7] was determined as 0.01 mg.

Regarding `CC[C@H](C)[C@@H]1NC(=O)[C@H](Cc2ccc(OC)cc2)NC(=O)CC2(CCCCC2)SSC[C@@H](C(=O)N2CCC[C@H]2C(=O)N[C@@H](CCCN)C(=O)N[C@@H](CC(C)C)C(N)=O)NC(=O)[C@H](CC(N)=O)NC(=O)[C@H]([C@@H](C)O)NC1=O` (Y(Me)ITNCP[Orn]L-NH2; linker N-5 via X1), the figures for the ED in the assay on Rattus norvegicus [3] and in the assay with Rattus norvegicus [5] were 1.8 nM/kg and 27 nM/kg, respectively. Also, in the assay on Rattus norvegicus [8], the Activity came to 0.029 mg.

For `CC[C@H](C)[C@@H]1NC(=O)[C@H](Cc2ccc(OC)cc2)NC(=O)CC2(CCCCC2)SSC[C@@H](C(=O)N2CCC[C@H]2C(=O)N[C@@H](CCCN)C(=O)N[C@@H](Cc2ccc(O)cc2)C(N)=O)NC(=O)[C@H](CC(N)=O)NC(=O)[C@H]([C@@H](C)O)NC1=O` (Y(Me)ITNCP[Orn]Y-NH2; linker N-5 via X1), the ED in the assay with Rattus norvegicus [3] came to 1 nM/kg; with Rattus norvegicus [5] it was 6.6 nM/kg. Further, in the assay with Rattus norvegicus [9], the Activity came out at 0.015 mg.

Regarding `CC[C@H](C)[C@@H]1NC(=O)C(Cc2ccc(OC)cc2)NC(=O)CC2(CCCCC2)SSC[C@@H](C(=O)N2CCC[C@H]2C(=O)N[C@@H](CCCN=C(N)N)C(=O)NCC(N)=O)NC(=O)[C@H](CC(N)=O)NC(=O)[C@H](CCC(N)=O)NC1=O` (stereo in doubt), the Activity in the assay listed under Rattus norvegicus [10] was about 0.03 mg. Besides, the ED in the assay on Rattus norvegicus [3] was 1.1 nM/kg; with Rattus norvegicus [5], 0.64 nM/kg.
